pIC50: −log10 of the molar value.
Key:
Assay type in all cases: functional, cell-based
[1] = system: HCT-116; assay: Cytotoxicity against human HCT116 cells after 48 hrs by SRB assay; details: HCT-116, 48 h
How it was run: (§1)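 Cells grown in RPMI-1640 with 10% FBS and antibiotics at 37 °C, 5% CO2. Agents from fresh 1 mg/ml DMSO stocks were diluted in medium and applied for 48 h at 37 °C in triplicate wells. Cells were fixed with cold 50% TCA, stained with 0.4% SRB, and the dye solubilized in 10 mM Tris pH 10.5 before reading A570. IC50 is the concentration giving 50% reduction in net protein increase versus untreated cells, after blank correction. Values are the mean ± SEM of at least two independent runs.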

[2] = system: SK-N-SH; assay: Cytotoxicity against human SK-N-SH cells after 48 hrs by SRB assay; how it was run: as §1
[3] = system: SK-BR-3; assay: Cytotoxicity against human SK-BR-3 cells after 48 hrs by SRB assay; details: SK-BR-3, 48 h; how it was run: as §1
[4] = system: DU-145; assay: Cytotoxicity against human DU145 cells after 48 hrs by SRB assay; details: DU-145, 48 h; how it was run: as §1
[5] = system: A549; assay: Cytotoxicity against human A549 cells after 48 hrs by SRB assay; details: A549, 48 h; how it was run: as §1

SMILES	pIC50 [1]	pIC50 [2]	pIC50 [3]	pIC50 [4]	pIC50 [5]
CO[C@@H]1CC=C2NN(c3ccc(C)cc3)C(=O)CC[C@]2(c2ccccc2)O1	5.60	5.77	5.57	5.66	5.50
CO[C@@H]1CC=C2NN(c3ccc([N+](=O)[O-])cc3)C(=O)CC[C@]2(c2ccccc2)O1	5.06	5.14	5.11	5.04	5.02
COc1cc(OC)cc(N2NC3=CC[C@@H](OC)O[C@@]3(c3ccccc3)CCC2=O)c1	5.68	5.49	5.92	5.62	5.54
CO[C@@H]1CC=C2NN(c3ccccn3)C(=O)CC[C@]2(c2ccccc2)O1	5.85	5.68	5.95	5.89	5.83
CO[C@@H]1CC=C2NN(c3c[nH]c4ccccc34)C(=O)CC[C@]2(c2ccccc2)O1	5.96	6.00	5.92	5.95	5.95
COc1ccc(N2NC3=CC[C@@H](OC)O[C@@]3(c3ccccc3)CCC2=O)cc1	5.51	5.34	5.62	5.39	5.29
CO[C@@H]1CC=C2NN(c3cc(Cl)cc(Cl)c3)C(=O)CC[C@]2(c2ccccc2)O1	5.19	5.15	5.20	5.07	5.21
CO[C@@H]1CC=C2N(c3ccc(C)cc3)C(=O)C[C@]2(c2ccccc2)O1	5.37	5.46	5.96	5.36	5.41
CO[C@@H]1CC=C2N(c3ccc([N+](=O)[O-])cc3)C(=O)C[C@]2(c2ccccc2)O1	5.10	5.03	5.20	5.09	5.15
COc1cc(OC)cc(N2C(=O)C[C@]3(c4ccccc4)O[C@H](OC)CC=C23)c1	5.21	5.14	5.96	5.21	5.39
CO[C@@H]1CC=C2N(c3ccccn3)C(=O)C[C@]2(c2ccccc2)O1	5.14	5.29	5.96	5.08	5.21
CO[C@@H]1CC=C2N(c3ccc4[nH]ccc4c3)C(=O)C[C@]2(c2ccccc2)O1	5.28	5.36	5.89	5.39	5.29
CO[C@@H]1CC=C2N(c3c[nH]c4ccccc34)C(=O)C[C@]2(c2ccccc2)O1	5.15	5.09	5.64	5.13	5.28
CO[C@@H]1CC=C2N(c3cc(Cl)cc(Cl)c3)C(=O)C[C@]2(c2ccccc2)O1	4.95	5.01	5.18	5.09	5.12
